Measurements as given in the EternaBench riboswitch data.

Tested on: MS2 coat protein
Test: apparent Kd, MS2 coat protein; higher = weaker binding; RNA-MaP array; FMN 200 µM where present
How it was run: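 Two titrations, one without ligand and one with constant ligand, were run with SNAP-549-labelled MS2 coat protein from 0.7 or 1.5 nM, doubling to 3 µM. The targets were designs transcribed by stalled E. coli RNA polymerase on Illumina sequencing-chip clusters, in 100 mM Tris-HCl pH 7.5, 80 mM KCl, 4 mM MgCl2, BSA, DTT, yeast tRNA and Tween-20. The apparent Kd is the median of filtered per-cluster binding-curve fits, with green signal normalised to red-channel RNA signal and control-cluster median Fmax.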

[1] = designed as: OFF switch for flavin mononucleotide, no ligand
[2] = ligand present: flavin mononucleotide, designed as: OFF switch for flavin mononucleotide
[3] = designed as: ON switch for flavin mononucleotide, no ligand
[4] = ligand present: flavin mononucleotide, designed as: ON switch for flavin mononucleotide

GUCAGCUCGUGAGGAUAUACAACGCUGCUUCGGCAGUGUAUUAAGAUCACAUGAGGAUCACCCAUGUAGAAGGCACGAGCUGAU
apparent Kd [1]: 15.1 nM | apparent Kd [2]: 284 nM

CGCAUGUAAGGAUAUUAGUAGUAGUCAGAAUAGACUAUUACUGAGAAGGUACAUGAGGAUCACCCAUGUUAGCG
apparent Kd [1]: 117 nM | apparent Kd [2]: 592 nM

AUUUUAUAAUAGAAGGAGGACUUCAUGAGGAUCACCCAUGUGUUAGUACCUAGGAUAUGUAAUAACAUGAGGAUCACCCAUGUC
apparent Kd [3]: 49.5 nM | apparent Kd [4]: 40.3 nM

GGAUGUCAAAGACAUCCAAUACGAACAUGAGGAUCACCCAUGUAGGAUAUGCUACUCAAAGAGUAGCAGAAGGACAUGUGCCUU
apparent Kd [1]: 33.6 nM | apparent Kd [2]: 271 nM

CCAGGCAGUGUGAGGAUAUGCUGGUCCUUGGAUCAGCAGAAGGCACAUGAGGAUCACCCAUGUGAAGAGCUUGG
apparent Kd [1]: 23.9 nM | apparent Kd [2]: 115 nM

CAGUAUUUCGAAGGAUAUGGUUACAUGAGGAUCACCCAUGUAUUUUUUGUGAUCUUAAAAUUGAUCCAGAAGGUCGUAUAACUG
apparent Kd [1]: 101 nM | apparent Kd [2]: 232 nM

UUGGUCAGUCAGAAGGCUACAUUACAUGAGGAUCACCCAUGUCAAAAGUAGAGGAUAUGAAGUUCGCCAUGGUAAGAGCCUGUC
apparent Kd [3]: 34.7 nM | apparent Kd [4]: 6.26 nM

UGUUGUAUUACAGGAUAUCUAUGAUUUAUAUUUAGAGAAGGGUAUUCACAUGAGGAUCACCCAUGUAUAUACGAGGAAGUUGUG
apparent Kd [3]: 48.7 nM | apparent Kd [4]: 55.9 nM

AACAUGAGGAUCACCCAUGUCCCACCAGAAGGCUGGCGGCCACAGGAACGGCUGUGGCAAAUAACAGAGGAUAUGGUGAAUGCA
apparent Kd [3]: 80.8 nM | apparent Kd [4]: 16.1 nM

UGUGCGUCAGGAUAUUCUACUUAUUACAUGAGGAUCACCCAUGUGUAUGUACAAGGGUGUGAAGAAGGGACUUGUC
apparent Kd [1]: 935 nM | apparent Kd [2]: 305 nM

UUAUAUAAGGUGUAGCUAGACAUGCAAGAAGGGUGAAGAACAUGAGGAUCACCCAUGUAGACGGUACAGGAUAUUGAUUGACGA
apparent Kd [3]: 340 nM | apparent Kd [4]: 166 nM

GAUAGGCGAGGAUAUACAUGAGGAUCACCCAUGUAAGUAAGCCUGGCUGAAACUGAAUGUAGAAGGCGCACAUU
apparent Kd [1]: 18.4 nM | apparent Kd [2]: 45.1 nM

UUUUUACGAGGAUAUCGUUUUUUUCACAUGAGGAUCACCCAUGUUGUUUAUGUUGCGUUGCGAGAAGGCGUUUGUU
apparent Kd [1]: 27.4 nM | apparent Kd [2]: 22.8 nM

AUAUGAUAGAUAGGAUAUACUGUGGUUGAAUGUGUAGAAGGAUCGAUAGGGAAAUGUACAUGAGGAUCACCCAUGUUGUGGAUU
apparent Kd [3]: 48.4 nM | apparent Kd [4]: 39.9 nM

AUCUUUAAGGUAGGAUAUAGUAUGAUGGUUUAAUUAGAAGGAUCUCACAUGAGGAUCACCCAUGUAAUAGGAUUACCCAUGUAU
apparent Kd [1]: 54 nM | apparent Kd [2]: 43.6 nM

UUAAUUAUACAAGGAUAUCUAUUGUUGUUUCGACAUACAUGAGGAUCACCCAUGUUAGUAUGUUUAGAGAAGGUGUAUUUUCAG
apparent Kd [3]: 29 nM | apparent Kd [4]: 25.7 nM

UAUCCACAUGAGGAUCACCCAUGUGAGGAUAUGAUACUAUGUACUUCGGUACAUAGUAUCAGAAGGCACAGGUC
apparent Kd [1]: 21.3 nM | apparent Kd [2]: 36.3 nM

UAGGUGGAAGGAUAUACAUAUGGCCUAUGAGAUACUUCACGACAUGAGGAUCACCCAUGUAGAAGGUCUACCGU
apparent Kd [1]: 17.9 nM | apparent Kd [2]: 39.4 nM

ACAUGAGGAUCACCCAUGUUAUCAGGGACUUCAAUUAUUUGUAGAAGGCUGUUUUCUUGUUAGUCAGAGGAUAUACAAUUAAAU
apparent Kd [1]: 12.7 nM | apparent Kd [2]: 14.2 nM

UUAUUUUUUGAGGAUAUGCGACGUUUUUUCGUCGUAGAAGGCGAUACAUGAGGAUCACCCAUGUUUAUGGGCAU
apparent Kd [1]: 89.7 nM | apparent Kd [2]: 157 nM

GGUACACAUGAGGAUCACCCAUGUCAGGAUAUCUGGAUACUCUUUAUUUUAGAUAUCCAGAGAAGGGACGUGCC
apparent Kd [1]: 30.8 nM | apparent Kd [2]: 40.9 nM

GAAUAGGACAGAGGAUAUACGUGCUAGAGAUACUAGCAAAAUUUCCUCACAUGAGGAUCACCCAUGUAGAAGGCUGUCCUAUCG
apparent Kd [1]: 18.5 nM | apparent Kd [2]: 394 nM

UGUUGUAUUACAGGAUAUCUAUUGUUUUUAUAUAGAGAAGGGUAUUCACAUGAGGAUCACCCAUGUAUAUACGAGGAAGUUGUG
apparent Kd [3]: 41.1 nM | apparent Kd [4]: 45.8 nM

AAUAACAAGCAGAAGGGUGAAACGAUAUAGUGCACAGGAUAUGCAAUAAUUCUAAACAUGAGGAUCACCCAUGUCUAGCAUAAA
apparent Kd [3]: 28.2 nM | apparent Kd [4]: 9.84 nM

AAGCGAGGGACAGGAUAUGCAGCGAAACUCGCCGCAGAAGGGUCGACAUGAGGAUCACCCAUGUCCUUACGCUCCAAGUAGUGG
apparent Kd [3]: 232 nM | apparent Kd [4]: 299 nM

UUAAUGUGAGGAUAUCAGGUGUGCUAGCGUACUGGUACAUCUGAGAAGGCACAUGAGGAUCACCCAUGUUCCUG
apparent Kd [1]: 22.1 nM | apparent Kd [2]: 77.6 nM

AAAACAGUGUAGGAUAUGGCUGGGCUGAAAAUGCUAGAAGGACACACAUGAGGAUCACCCAUGUGACUUCGUGC
apparent Kd [1]: 13.8 nM | apparent Kd [2]: 15.5 nM

ACAUGCAUAGCGAUAUGAUCGAGAGAUCAUGUCGCAAAAUUUAGAAGGACAUGAGGAUCACCCAUGUAGGAUAUGGGAGCAUGA
apparent Kd [3]: 43.8 nM | apparent Kd [4]: 12.9 nM

GGUUGUCAUAGUCAUCCUUUCCGUACAUGAGGAUCACCCAUGUAGGAUAUGCUACUCACAGUGUGGCAGAAGGGCGUGUGUCUU
apparent Kd [2]: 19.4 nM

UUUGCAUUCCGAGGAUAUUCAUUUAAUGACUUCACAUGAGGAUCACCCAUGUGGCGAUAGCCUAGGGAGAAGGCGGUUUGCUUU
apparent Kd [3]: 24.4 nM | apparent Kd [4]: 19.6 nM

ACAUGAGGAUCACCCAUGUGUGCAUAGGAUAUUGAGGAUUAGGGAUAUUAUUAUGGAUUUGCCCACAAGAAGGAUGAAAGUGUU
apparent Kd [3]: 17.8 nM | apparent Kd [4]: 15.7 nM

AUUAUUUAGUGAGGAUAUACAGAUAAAGAGAUUGUAGAAGGCACUUUCCUCAGGACAUGAGGAUCACCCAUGUGUUAAUAAGAU
apparent Kd [1]: 72.5 nM | apparent Kd [2]: 267 nM

UUAAAUCGAAACAUGAGGAUCACCCAUGUGUUGUAAUUAAUAUAGGAUAUGUGUAUACUUUUAUAAUAGAAGGAUGAUAAUACU
apparent Kd [3]: 17.4 nM | apparent Kd [4]: 12.1 nM

UGAUAGGACAGAGGAUAUGCGUAUAGUUACCUCUACAUGAGGAUCACCCAUGUAGAAGGCUGUCCUAUCUAAGUCGGAAACGAC
apparent Kd [1]: 5.8 nM | apparent Kd [2]: 5.61 nM

UACGGGAGUGGAGGAUAUGCGUAGUACGCUAGAGCAGAAGGCCACAUGAGGAUCACCCAUGUGUCGUCGAAUGCGAUACGCUGG
apparent Kd [1]: 17.6 nM | apparent Kd [2]: 77.3 nM

GCCUGACAUGAGGAUCACCCAUGUGAGGAUAUUUGGAUUGAGGAGUAGCACAUAGUCCAAAGAAGGUAUGUGGG
apparent Kd [1]: 24.7 nM | apparent Kd [2]: 60.7 nM

GCCGAAGGAGGAUAUACACCCGGUGGCAAAACGCCGGCUCGACAUGAGGAUCACCCAUGUAGAAGGCCUGUGGU
apparent Kd [1]: 16.4 nM | apparent Kd [2]: 18 nM

AGUCUGCGAGGAUAUACAUGAGGAUCACCCAUGUGCGAGAUACUAGUGAGGUCGAUUGGUAGAAGGCGCGGACA
apparent Kd [1]: 111 nM | apparent Kd [2]: 66.1 nM

UGACCCAUGACAUGAGAUGACAUGAGGAUCACCCAUGUUUACAAGGAUAUGUUGAUGAAACAUCAACAGAAGGUGUAAUGGGCU
apparent Kd [1]: 29.8 nM | apparent Kd [2]: 158 nM

GGAUCGAGUGUGAGGAUAUGCAGGUCCUUGGAUCUGCAGAAGGCACAUGAGGAUCACCCAUGUGGAAACGGUCC
apparent Kd [1]: 64.2 nM | apparent Kd [2]: 567 nM

CACCGUUACAGAGGAUAUGAUACAUGAGGAUCACCCAUGUAAUAAAUGAGAAUUUCGAAUGUACCUCAGAAGGCUGGAACCGGC
apparent Kd [1]: 40.4 nM | apparent Kd [2]: 83.2 nM

UGAUGUAAAGAGAAGGGCUACUGGUUGAAACCUGCGGCCUCUGGAACAUGAGGAUCACCCAUGUAGCAGGAUAUCUUUGCGUCA
apparent Kd [1]: 169 nM | apparent Kd [2]: 31.4 nM

UAUUUAAUCUCAGGAUAUAACAUUACAUACAAAUUAGAAGGGAGAACAUGAGGAUCACCCAUGUACAUGAGGAUCACCCAUGUU
apparent Kd [3]: 692 nM | apparent Kd [4]: 576 nM

AUUAUAUAGACAGGAUAUAGAAUAUUAUUUUAACAUGAGGAUCACCCAUGUAACCUUAUGUGUAGCUAGAAGGGUCAUUUAUUA
apparent Kd [1]: 89.9 nM | apparent Kd [2]: 162 nM

GCUAGGCAUGUCAGGAUAUGCUGUACCUUGGUACAGCAGAAGGGACAUGAGGAUCACCCAUGUGCCUAUCUAGC
apparent Kd [1]: 42.9 nM | apparent Kd [2]: 419 nM

UAGGAGCAAGGAUAUACGAGGAUAUGGUAGUUUGUAGAGUGACAUGAGGAUCACCCAUGUAGAAGGUGCGUGUG
apparent Kd [1]: 123 nM | apparent Kd [2]: 99.7 nM

ACGACGAAAGUCGAACGAUGUAGCAGAAGGACAUGAGGAUCACCCAUGUCAGCUGUGACCUCAAAAUAGGAUAUGCUACAUCGA
apparent Kd [1]: 36.6 nM | apparent Kd [2]: 47.6 nM

CAGUGCAAUGUAGGAUAUGCUCAGGAUAACUGAGCAGAAGGACAUGAGGAUCACCCAUGUAAAAUGAAAGAUAAUAAAGCACUG
apparent Kd [1]: 16.6 nM | apparent Kd [2]: 49.9 nM

GAUCAAAACACUCCUUACACUACAUGAGGAUCACCCAUGUAGCAGGAUAUCAUUGCUCCUCGCUGUGAGAAGGGCUACGGGCGG
apparent Kd [1]: 8.92 nM | apparent Kd [2]: 15.6 nM

GUGGUCAGACAUGAGGAUCACCCAUGUGGAAUAAAUAAGGAGAAGGAUAUCUAAUAUAGGAUAUAAGAGAAGGUUUGGUUGGUG
apparent Kd [3]: 74 nM | apparent Kd [4]: 68 nM

GUAGCAUACCGAGGAUAUUCAUAGAAUAAAUAAACAUGAGGAUCACCCAUGUGGCGAAAGCCUAGGGAGAAGGCGGAAUGCUAC
apparent Kd [3]: 183 nM | apparent Kd [4]: 20.3 nM

UCCGGGUGCCAGAAGGGAGAUGGUUCGGAGGUCUCAGGAUAUGGCACAUGAGGAUCACCCAUGUGUUUACGUAAUUACAUGAGA
apparent Kd [1]: 20.9 nM | apparent Kd [2]: 21.6 nM

UUUAUAUUCAGAGGAUAUUAAAGUAGUAUAACAUAAGAAGGCUGUUUGUUUUGUAAAGUAAUUCUACAUGAGGAUCACCCAUGU
apparent Kd [3]: 20.9 nM | apparent Kd [4]: 17 nM

ACUGGUCGAGGAUAUACAUGAGGAUCACCCAUGUGGUUACGUGACGAUAGUCACGAAUGUAGAAGGCGACCAGU
apparent Kd [1]: 236 nM | apparent Kd [2]: 652 nM

UUACUACAUGAGGAUCACCCAUGUCAGGAUAUUGGAUAUGCCUUGGAAUACGUGUUUACAAGAAGGGACUAUAU
apparent Kd [1]: 23.4 nM | apparent Kd [2]: 21.4 nM
